Hits are enriched below; roughly 2.5% of the tested compounds scored in any of these assays.
MC4R antag cAMP – antagonists of human melanocortin 4 receptor (MC4R). P32245. MC4R-expressing cells, MTII-stimulated cAMP, LANCE TR-FRET. inhibition, % at 6.5 µM. hit rate 0.48% among 360,000. AID 540295;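 active means inhibition above its plate's cutoff, the mean of tested wells on that plate plus 3 SD, cut at about 29% in these data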
Target sequence (P32245 whole entry, looked up): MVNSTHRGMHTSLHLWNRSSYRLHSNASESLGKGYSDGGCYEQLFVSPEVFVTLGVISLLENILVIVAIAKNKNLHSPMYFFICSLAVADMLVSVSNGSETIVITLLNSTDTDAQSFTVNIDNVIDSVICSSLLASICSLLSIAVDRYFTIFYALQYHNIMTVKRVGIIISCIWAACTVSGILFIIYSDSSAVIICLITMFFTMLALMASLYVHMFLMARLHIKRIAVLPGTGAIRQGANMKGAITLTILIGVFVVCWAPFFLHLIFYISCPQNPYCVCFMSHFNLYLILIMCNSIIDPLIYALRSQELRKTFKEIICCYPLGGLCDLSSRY
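Material: human MC4R-expressing U2OS cells. Probe or stimulus: Melanotan II challenge. Dosing: 6.5 µM single dose. Times: 30-min compound, 1-h challenge, 1-h detection, room temperature. Technique: TR-FRET with Eu-cAMP and labeled anti-cAMP, 671 nm. Replication: singlicate.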
HGIII-sPLA2 inh – Blocks human group III sPLA2 activity; QFRET BODIPY PC-A2 liposome hydrolysis, fluorescence; inhibition, % at 12.2 µM; hit rate 0.56% among 370,000; AID 743126;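 active means inhibition above mean plus 3 SD of compounds lying within the high and low control bounds, cut at about 19% in these data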
NTR1 ag – NTR1 (human) agonism | P30989 | activation, % at 20 µM | AID 493036 | hit rate 0.17% among 330,000 | NTR1-U2OS beta-arrestin-GFP spot imaging, agonist mode;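 active means activation at or above 40% of the spot to cytoplasm intensity ratio, with at least 20 cells analyzed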
MC4R ag barr – human MC4R agonism via beta-arrestin. hit rate 0.98% among 360,000. AID 540308. U2OS MC4R beta-arrestin complementation, luminescence; percent of melanotan II response, DMSO zero. P32245. activation, % at 8.9 µM;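 active means activation above a per-plate cutoff, the mean activation of sample wells on that plate plus 3 SD, cut at about 8% in these data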
Bfl-1 A1 inh – inhibitors of the anti-apoptotic protein A1, read as caspase activation; AID 2462; caspase activation, % (no concentration beside the values); MEF A1-2A-BIM cells, Caspase-Glo 3/7 luminescence, 3 h; percent of clofoctol response, vehicle zero; hit rate 0.066% among 330,000;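 active means over half of replicate activation scores above 10%, or exactly half above 10 with the replicate mean above 10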
Exocytosis inh – lytic granule exocytosis inhibition | TALL-104 LAMP-1 surface exposure, flow cytometry; cells stimulated with thapsigargin and PMA | hit rate 0.66% among 360,000 | inhibition, % at 10 µM | AID 651702;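 active means inhibition above about 55%, limit read from the data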
Granule exo CP1 – lytic granule exocytosis inhibition | shares compounds with Exocytosis inh | hit rate 11% among 1,500 | TALL-104 cells, LAMP-1 externalization, flow cytometry; stimulated with PMA plus thapsigargin | inhibition, % at 10 µM; in the data active means inhibition above about 60%
Hits are given with their value.

Screening Cc1cc(Nc2cccc(Cl)c2)nc(-c2ccccc2O)n1 returned MC4R antag cAMP inactive, HGIII-sPLA2 inh inactive, NTR1 ag inactive, MC4R ag barr inactive, Bfl-1 A1 inh inactive, Exocytosis inh 55.8 and Granule exo CP1 inactive.
For O=C(Nc1nc(-c2ccco2)cs1)c1ccccc1 the results were MC4R antag cAMP inactive, HGIII-sPLA2 inh inactive, NTR1 ag inactive, MC4R ag barr inactive, Bfl-1 A1 inh inactive, Exocytosis inh 70.9 and Granule exo CP1 inactive.
Screening Cc1cc(C)n(-c2nc(NCCN(C)C)c3c4c(sc3n2)CCCC4)n1 returned MC4R antag cAMP inactive, HGIII-sPLA2 inh inactive, NTR1 ag inactive, MC4R ag barr inactive, Bfl-1 A1 inh inactive, Exocytosis inh 94.2 and Granule exo CP1 inactive.
`Cc1nc(N2CCN(c3ccccn3)CC2)c2c(C)c(C(=O)N3CCN(c4ccccc4F)CC3)sc2n1` gave MC4R antag cAMP inactive, HGIII-sPLA2 inh inactive, MC4R ag barr inactive, Bfl-1 A1 inh inactive, Exocytosis inh 55.6 and Granule exo CP1 inactive.
Screening O=C(COc1ccc(Cl)cc1Cl)NNC(=S)NC(=O)c1ccco1 returned MC4R antag cAMP inactive, HGIII-sPLA2 inh inactive, NTR1 ag inactive, MC4R ag barr inactive, Bfl-1 A1 inh inactive and Exocytosis inh inactive.
`O=C(C1CCCN1S(=O)(=O)c1ccccc1[N+](=O)[O-])N1CCc2ccccc2C1` (stereo unspecified) gave HGIII-sPLA2 inh inactive.
For Cc1cc(Br)cn2c(Cc3cccc(Cl)c3)c(-c3ccco3)nc12 the results were HGIII-sPLA2 inh inactive, Exocytosis inh 55.8 and Granule exo CP1 inactive.
For CCOC(=O)[C@@]12CCCC=C1N(CCc1ccc(Cl)cc1)C(=O)[C@H]2CC(=O)N1CCN(C(=O)c2ccco2)CC1 the results were HGIII-sPLA2 inh inactive.
`CCCCCCCCN1C(=O)[C@@H](CC(=O)N2CCN(C(=O)c3ccco3)CC2)C[C@@]2(C(=O)OC)C1=C[C@H](C1CCCC1)O[C@@H]2C` gave HGIII-sPLA2 inh inactive.
COc1cccc(NC(=O)C2CC2(c2cccc(OC)c2)c2cccc(OC)c2)c1 (stereo unspecified) was read as MC4R antag cAMP inactive, HGIII-sPLA2 inh inactive, NTR1 ag inactive, MC4R ag barr inactive, Bfl-1 A1 inh inactive and Exocytosis inh inactive.
For COc1cc(/C=N/NC(=O)CCN2CCN(C)CC2)cc2c1OCO2 the results were MC4R antag cAMP inactive, HGIII-sPLA2 inh inactive, NTR1 ag inactive, MC4R ag barr inactive, Bfl-1 A1 inh inactive and Exocytosis inh inactive.
`CCOC(=O)c1c(NC(=O)COC(=O)c2ccc(C)s2)sc2c1CC(C)(C)NC2(C)C` gave MC4R antag cAMP inactive, HGIII-sPLA2 inh inactive, NTR1 ag inactive, MC4R ag barr inactive, Bfl-1 A1 inh inactive, Exocytosis inh 63.9 and Granule exo CP1 inactive.
`Cc1cc2nc(-c3ccco3)c(Cc3cccc(Cl)c3)n2c(C)c1Br` gave HGIII-sPLA2 inh inactive, Exocytosis inh 73.4 and Granule exo CP1 inactive.
CN1C(=O)c2cc(NS(=O)(=O)c3cccc(F)c3)ccc2OC[C@@H]2O[C@H](CC(=O)O)CC[C@H]21 was read as HGIII-sPLA2 inh inactive.
Screening CCOC(=O)c1c(NC(=O)CSc2nnnn2-c2ccccc2OCC)sc2c1CC(C)(C)NC2(C)C returned MC4R antag cAMP inactive, HGIII-sPLA2 inh inactive, NTR1 ag inactive, MC4R ag barr inactive, Bfl-1 A1 inh inactive, Exocytosis inh 65.0 and Granule exo CP1 62.7.
Cc1ccc(Nc2nc(Cl)nc(NC3CCCCC3)n2)cc1 was read as MC4R antag cAMP inactive, HGIII-sPLA2 inh inactive, NTR1 ag inactive, MC4R ag barr inactive, Bfl-1 A1 inh inactive and Exocytosis inh inactive.
`COC(=O)CCS(=O)(=O)c1nc(-c2ccccc2)cc(C(F)(F)F)n1` gave MC4R antag cAMP inactive, NTR1 ag inactive, MC4R ag barr inactive, Bfl-1 A1 inh inactive, Exocytosis inh 87 and Granule exo CP1 inactive.
`Cc1cc(NC(=O)CCCS(=O)(=O)c2nc(-c3cccs3)cc(C(F)(F)F)n2)no1` gave MC4R antag cAMP inactive, HGIII-sPLA2 inh inactive, NTR1 ag inactive, MC4R ag barr inactive, Bfl-1 A1 inh inactive, Exocytosis inh 61 and Granule exo CP1 inactive.
For CCOC(=O)c1ccc(NC(=O)c2ccc(CN3CCc4ccccc4C3)cc2)cc1 the results were MC4R antag cAMP inactive, HGIII-sPLA2 inh inactive, NTR1 ag inactive, MC4R ag barr inactive, Bfl-1 A1 inh inactive, Exocytosis inh 70 and Granule exo CP1 inactive.
Screening COc1ccc(Br)cc1CN(C)C(=O)CNC(=O)c1ccc2ccccc2c1 returned MC4R antag cAMP inactive, HGIII-sPLA2 inh inactive, NTR1 ag inactive, MC4R ag barr inactive, Bfl-1 A1 inh inactive, Exocytosis inh 57.5 and Granule exo CP1 inactive.
For CCOC(=O)c1c(NC(=O)COc2ccccc2OCC)sc2c1CC(C)(C)NC2(C)C the results were MC4R antag cAMP inactive, NTR1 ag inactive, MC4R ag barr inactive, Bfl-1 A1 inh inactive, Exocytosis inh 67.5 and Granule exo CP1 100.4.
`Cc1ccc(-c2nnc(N3CCCCCC3)c3ccccc23)cc1` gave MC4R antag cAMP inactive, HGIII-sPLA2 inh inactive, NTR1 ag inactive, MC4R ag barr inactive, Bfl-1 A1 inh inactive, Exocytosis inh 65.7 and Granule exo CP1 inactive.
Cc1ccc(-c2nn(-c3ccccc3)cc2CN(Cc2ccccc2)C(=O)c2ccco2)o1 was read as MC4R antag cAMP inactive, HGIII-sPLA2 inh inactive, NTR1 ag inactive, MC4R ag barr inactive, Bfl-1 A1 inh inactive, Exocytosis inh 107.7 and Granule exo CP1 103.9.
`CC(=O)Nc1cccc(NC(=O)Cc2ccc3ccccc3c2)c1` gave MC4R antag cAMP inactive, HGIII-sPLA2 inh inactive, NTR1 ag inactive, MC4R ag barr inactive, Bfl-1 A1 inh inactive and Exocytosis inh inactive.
Screening Cc1cc(CNC(=O)COc2ccc([N+](=O)[O-])cc2)c2ccccc2n1 returned MC4R antag cAMP inactive, HGIII-sPLA2 inh inactive, NTR1 ag inactive, MC4R ag barr inactive, Bfl-1 A1 inh inactive, Exocytosis inh 60 and Granule exo CP1 inactive.
For Cc1cc(OC(C)C(=O)N2CCN(c3ccc(F)cc3)CC2)c2c(C)c(C)c(=O)oc2c1 (stereo unspecified) the results were MC4R antag cAMP inactive, HGIII-sPLA2 inh inactive, NTR1 ag inactive, MC4R ag barr inactive, Bfl-1 A1 inh inactive, Exocytosis inh 64 and Granule exo CP1 inactive.
For C=CCn1c(=S)[nH]c2sc3c(c2c1=O)CCC3 the results were MC4R antag cAMP inactive, HGIII-sPLA2 inh inactive, MC4R ag barr inactive and Exocytosis inh inactive.
`CS(=O)(=O)c1nc(-c2ccc(F)cc2)cc(C(F)(F)F)n1` gave MC4R antag cAMP inactive, HGIII-sPLA2 inh inactive, MC4R ag barr inactive, Exocytosis inh 86 and Granule exo CP1 inactive.
For S=C(c1ccccc1)N1CCN(c2ccccc2)CC1 the results were MC4R antag cAMP inactive, HGIII-sPLA2 inh inactive, MC4R ag barr inactive and Exocytosis inh inactive.
For Cn1c(SCC(=O)c2ccccc2)nnc1-c1ccncc1 the results were MC4R antag cAMP inactive, HGIII-sPLA2 inh inactive, NTR1 ag inactive, MC4R ag barr inactive, Bfl-1 A1 inh inactive and Exocytosis inh inactive.

Screens deposited in PubChem by several laboratories.
